Source: ChEMBL document CHEMBL3576786, “Discovery of target based novel pyrrolyl phenoxy derivatives as antimycobacterial agents: an in silico approach” (Eur J Med Chem, 2015)
Converted amounts (≈) assume the structure as drawn.

Columns and labels:
[1] = test system: Mycobacterium tuberculosis; test: Antimycobacterial activity against Mycobacterium tuberculosis H37Rv assessed as inhibition of bacterial growth after 5 days by Microplate Alamar Blue Assay; type: functional; details: 120 h
[2] = test system: Vero; test: Cytotoxicity against African green monkey Vero cells assessed as inhibition of cell proliferation by MTT assay; type: cell-based; details: Chlorocebus sabaeus
Summary of the method: (§1)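 MTT read-out; IC50 taken as the concentration giving a 50% drop in optical density of treated cells relative to untreated cells.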

[3] = test system: A549; test: Cytotoxicity against human A549 assessed as inhibition of cell proliferation by MTT assay; type: cell-based; summary of the method: as §1

SMILES	MIC [1] [µg/mL]	IC50 [2] [µM]	IC50 [3] [µM]
Clc1cccc(OCCOc2ccc(-n3cccc3)cc2)c1	25 (≈ 79.7 µM)	–	–
Oc1ccc(OCCCOc2ccc(-n3cccc3)cc2)cc1	12.5 (≈ 40.4 µM)	–	–
c1ccc(OCCOc2ccc(-n3cccc3)cc2)cc1	50 (≈ 179 µM)	–	–
Clc1ccc(OCCOc2ccc(-n3cccc3)cc2)cc1	12.5 (≈ 39.8 µM)	–	–
Clc1ccccc1OCCOc1ccc(-n2cccc2)cc1	25 (≈ 79.7 µM)	–	–
Brc1ccc(OCCOc2ccc(-n3cccc3)cc2)cc1	12.5 (≈ 34.9 µM)	–	–
Brc1cccc(OCCOc2ccc(-n3cccc3)cc2)c1	25 (≈ 69.8 µM)	–	–
Brc1ccccc1OCCOc1ccc(-n2cccc2)cc1	25 (≈ 69.8 µM)	–	–
Ic1ccc(OCCOc2ccc(-n3cccc3)cc2)cc1	12.5 (≈ 30.8 µM)	–	–
Fc1ccc(OCCOc2ccc(-n3cccc3)cc2)cc1	6.25 (≈ 21 µM)	–	–
O=[N+]([O-])c1ccc(OCCOc2ccc(-n3cccc3)cc2)cc1	50 (≈ 154 µM)	–	–
O=[N+]([O-])c1ccc(OCCOc2ccc(-n3cccc3)cc2)c([N+](=O)[O-])c1	100 (≈ 271 µM)	–	–
N#Cc1ccc(OCCOc2ccc(-n3cccc3)cc2)cc1	6.25 (≈ 20.5 µM)	–	–
O=Cc1ccc(OCCOc2ccc(-n3cccc3)cc2)cc1	12.5 (≈ 40.7 µM)	–	–
COc1cc(C=O)ccc1OCCOc1ccc(-n2cccc2)cc1	6.25 (≈ 18.5 µM)	–	–
CCOc1cc(C=O)ccc1OCCOc1ccc(-n2cccc2)cc1	3.12 (≈ 8.89 µM)	211	217
Cc1ccc(OCCOc2ccc(-n3cccc3)cc2)cc1	25 (≈ 85.2 µM)	–	–
Cc1cccc(OCCOc2ccc(-n3cccc3)cc2)c1	25 (≈ 85.2 µM)	–	–
Cc1ccccc1OCCOc1ccc(-n2cccc2)cc1	25 (≈ 85.2 µM)	–	–
Cc1cc(C)cc(OCCOc2ccc(-n3cccc3)cc2)c1	50 (≈ 163 µM)	–	–
Cc1ccc(C)c(OCCOc2ccc(-n3cccc3)cc2)c1	25 (≈ 81.3 µM)	–	–
Cc1ccc(OCCOc2ccc(-n3cccc3)cc2)c(C)c1	12.5 (≈ 40.7 µM)	–	–
Oc1ccc(OCCOc2ccc(-n3cccc3)cc2)cc1	12.5 (≈ 42.3 µM)	–	–

SMILES	MIC [1] [µg/mL]	IC50 [2] [µM]	IC50 [3] [µM]
Oc1cccc(OCCOc2ccc(-n3cccc3)cc2)c1	6.25 (≈ 21.2 µM)	–	–
Oc1ccccc1OCCOc1ccc(-n2cccc2)cc1	12.5 (≈ 42.3 µM)	–	–
Oc1cc(OCCOc2ccc(-n3cccc3)cc2)ccc1Cl	6.25 (≈ 19 µM)	–	–
Oc1cc(O)cc(OCCOc2ccc(-n3cccc3)cc2)c1	3.12 (≈ 10 µM)	231	237
c1ccc2c(OCCOc3ccc(-n4cccc4)cc3)cccc2c1	3.12 (≈ 9.49 µM)	220	215
c1ccc2cc(OCCOc3ccc(-n4cccc4)cc3)ccc2c1	3.12 (≈ 9.49 µM)	231	233
c1ccn(-c2ccc(OCCOc3ccc(-n4cccc4)cc3)cc2)c1	6.25 (≈ 18.1 µM)	–	–
Cc1ccc(C)n1-c1ccc(OCCOc2ccc(-n3cccc3)cc2)cc1	6.25 (≈ 16.8 µM)	–	–
Nc1ccc(OCCOc2ccc(-n3cccc3)cc2)cc1	100 (≈ 340 µM)	–	–
Nc1cccc(OCCOc2ccc(-n3cccc3)cc2)c1	100 (≈ 340 µM)	–	–
Nc1ccccc1OCCOc1ccc(-n2cccc2)cc1	100 (≈ 340 µM)	–	–
c1ccc(OCCCOc2ccc(-n3cccc3)cc2)cc1	50 (≈ 170 µM)	–	–
Clc1ccc(OCCCOc2ccc(-n3cccc3)cc2)cc1	6.25 (≈ 19.1 µM)	–	–
Clc1cccc(OCCCOc2ccc(-n3cccc3)cc2)c1	50 (≈ 153 µM)	–	–
Clc1ccccc1OCCCOc1ccc(-n2cccc2)cc1	25 (≈ 76.3 µM)	–	–
Brc1ccc(OCCCOc2ccc(-n3cccc3)cc2)cc1	6.25 (≈ 16.8 µM)	–	–
Brc1cccc(OCCCOc2ccc(-n3cccc3)cc2)c1	25 (≈ 67.2 µM)	–	–
Brc1ccccc1OCCCOc1ccc(-n2cccc2)cc1	25 (≈ 67.2 µM)	–	–
Ic1ccc(OCCCOc2ccc(-n3cccc3)cc2)cc1	12.5 (≈ 29.8 µM)	–	–
Fc1ccc(OCCCOc2ccc(-n3cccc3)cc2)cc1	6.25 (≈ 20.1 µM)	–	–
O=[N+]([O-])c1ccc(OCCCOc2ccc(-n3cccc3)cc2)cc1	100 (≈ 296 µM)	–	–
O=[N+]([O-])c1ccc(OCCCOc2ccc(-n3cccc3)cc2)c([N+](=O)[O-])c1	100 (≈ 261 µM)	–	–
N#Cc1ccc(OCCCOc2ccc(-n3cccc3)cc2)cc1	6.25 (≈ 19.6 µM)	–	–

SMILES	MIC [1] [µg/mL]	IC50 [2] [µM]	IC50 [3] [µM]
O=Cc1ccc(OCCCOc2ccc(-n3cccc3)cc2)cc1	12.5 (≈ 38.9 µM)	–	–
COc1cc(C=O)ccc1OCCCOc1ccc(-n2cccc2)cc1	3.12 (≈ 8.89 µM)	212	210
CCOc1cc(C=O)ccc1OCCCOc1ccc(-n2cccc2)cc1	3.12 (≈ 8.55 µM)	215	223
Cc1ccc(OCCCOc2ccc(-n3cccc3)cc2)cc1	12.5 (≈ 40.7 µM)	–	–
Cc1cccc(OCCCOc2ccc(-n3cccc3)cc2)c1	25 (≈ 81.3 µM)	–	–
Cc1ccccc1OCCCOc1ccc(-n2cccc2)cc1	25 (≈ 81.3 µM)	–	–
Cc1cc(C)cc(OCCCOc2ccc(-n3cccc3)cc2)c1	25 (≈ 77.8 µM)	–	–
Cc1ccc(C)c(OCCCOc2ccc(-n3cccc3)cc2)c1	25 (≈ 77.8 µM)	–	–
Cc1ccc(OCCCOc2ccc(-n3cccc3)cc2)c(C)c1	25 (≈ 77.8 µM)	–	–
Oc1cccc(OCCCOc2ccc(-n3cccc3)cc2)c1	12.5 (≈ 40.4 µM)	–	–
Oc1ccccc1OCCCOc1ccc(-n2cccc2)cc1	12.5 (≈ 40.4 µM)	–	–
Oc1cc(OCCCOc2ccc(-n3cccc3)cc2)ccc1Cl	6.25 (≈ 18.2 µM)	–	–
Oc1cc(O)cc(OCCCOc2ccc(-n3cccc3)cc2)c1	3.12 (≈ 9.6 µM)	220	227
c1ccc2c(OCCCOc3ccc(-n4cccc4)cc3)cccc2c1	1.6 (≈ 4.66 µM)	240	243
c1ccc2cc(OCCCOc3ccc(-n4cccc4)cc3)ccc2c1	3.12 (≈ 9.1 µM)	238	235
c1ccn(-c2ccc(OCCCOc3ccc(-n4cccc4)cc3)cc2)c1	6.25 (≈ 17.4 µM)	–	–
Cc1ccc(C)n1-c1ccc(OCCCOc2ccc(-n3cccc3)cc2)cc1	3.12 (≈ 8.09 µM)	235	237
Nc1ccc(OCCCOc2ccc(-n3cccc3)cc2)cc1	50 (≈ 162 µM)	–	–
Nc1cccc(OCCCOc2ccc(-n3cccc3)cc2)c1	100 (≈ 324 µM)	–	–
Nc1ccccc1OCCCOc1ccc(-n2cccc2)cc1	100 (≈ 324 µM)	–	–
NNC(=O)c1ccncc1 [ISONIAZID]	0.25 (≈ 1.82 µM)	> 450	> 450
Oc1cc(Cl)ccc1Oc1ccc(Cl)cc1Cl [TRICLOSAN]	10 (≈ 34.5 µM)	–	–
